What was measured:
Rattus norvegicus [1] = test: Antiinflammatory activity in albino rat assessed as inhibition of carrageenan-induced paw edema at 0.28 mmol/kg, po administered 30 mins prior to carrageenan-challenge measured after 5 hrs relative to control; type: functional
In short: (§1)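 Male albino rats in groups of four were fasted 24 h with water allowed. Dosing was oral at 0.28 mmol/kg, suspended in 0.5% w/v CMC; controls got CMC alone. After 30 min, 0.1 ml of 1% carrageenan in saline went subplantar into the right hind paw and saline into the left. Paw thickness was read by caliper before and at 1–5 h. % inhibition = [(VR−VL)control−(VR−VL)treated]/(VR−VL)control ×100. Mean ± SEM, n = 4, one-way ANOVA vs control.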

Rattus norvegicus [2] = test: Gastrointestinal toxicity in albino rat carrageenan-induced paw edema model assessed as decrease in thickness of gastric mucosa with marked loss of mucosal membrane at areas of ulceration at 0.28 mmol/kg, po by hematoxylin and eosin staining-based light microscopic analysis; type: organism-based; conditions: in vivo
In short: (§2)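 Rats were dosed orally at 0.28 mmol/kg, suspended in 0.5% aqueous CMC; vehicle-only animals served as controls. After ulcer scoring, stomach sections were stained with haematoxylin and eosin: acid-alcohol differentiation, then 1% eosin for 10 min. Sections were dehydrated, cleared in xylene, mounted and examined by light microscopy.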

Rattus norvegicus [3] = test: Antiinflammatory activity in albino rat assessed as inhibition of carrageenan-induced paw edema at 0.28 mmol/kg, po administered 30 mins prior to carrageenan-challenge measured after 2 hrs relative to control; type: functional; in short: as §1
Rattus norvegicus [4] = test: Gastrointestinal toxicity in albino rat carrageenan-induced paw edema model assessed as loss of morphology of glandular structures at 0.28 mmol/kg, po by hematoxylin and eosin staining-based light microscopic analysis; type: organism-based; conditions: in vivo; in short: as §2
Rattus norvegicus [5] = test: Ulcerogenic activity in albino rat carrageenan-induced paw edema model assessed as ulcer index at 0.28 mmol/kg, po (reference value: 0.60 +/- 0.05); type: toxicity, organism-based; conditions: in vivo
In short: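 Rats given the compound orally at 0.28 mmol/kg, suspended in 0.5% aqueous CMC; vehicle-only control, n = 4 per group. Gastric ulcers graded by area: I (<1 mm²), II (1–3 mm²), III (>3 mm²). Ulcer index = 1×(level I count) + 2×(level II) + 3×(level III). Mean ± SEM, one-way ANOVA versus control.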

Rattus norvegicus [6] = test: Antiinflammatory activity in albino rat assessed as inhibition of carrageenan-induced paw edema at 0.28 mmol/kg, po administered 30 mins prior to carrageenan-challenge measured after 3 hrs relative to control; type: functional; in short: as §1
Rattus norvegicus [7] = test: Antiinflammatory activity in albino rat assessed as inhibition of carrageenan-induced paw edema at 0.28 mmol/kg, po administered 30 mins prior to carrageenan-challenge measured after 4 hrs relative to control; type: functional; in short: as §1
Rattus norvegicus [8] = test: Antiinflammatory activity in albino rat assessed as inhibition of carrageenan-induced paw edema at 0.28 mmol/kg, po administered 30 mins prior to carrageenan-challenge measured after 1 hr relative to control; type: functional; in short: as §1
[9] = Induction of nitric oxide release in phosphate buffer at 10^-4 M at pH 7.4 after 5 hrs by Griess colorimetric method in presence of N-acetylcysteine; type: physicochemical; conditions: pH 7.4, 5 h, 100 µM
In short: (§3)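 Final drug concentration 10^-4 M, added from DMF into 1:1 50 mM phosphate buffer (pH 7.4)/MeOH containing 5 × 10^-4 M N-acetylcysteine, at 37 °C. Nitrite read with Griess reagent after 10 min at room temperature, absorbance at 546 nm. Calibration with sodium nitrite standards (10–80 nmol/ml). Reported as mol NO per mol, n = 4 reaction mixtures.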

Rattus norvegicus [10] = test: Gastrointestinal toxicity in albino rat carrageenan-induced paw edema model assessed as acute inflammatory cell infiltrating its whole thickness at 0.28 mmol/kg, po by hematoxylin and eosin staining-based light microscopic analysis; type: organism-based; conditions: in vivo; in short: as §2
[11] = Induction of nitric oxide release in phosphate buffer at 10^-4 M at pH 7.4 after 6 hrs by Griess colorimetric method in presence of N-acetylcysteine; type: physicochemical; conditions: pH 7.4, 6 h, 100 µM; in short: as §3
[12] = Induction of nitric oxide release in phosphate buffer at 10^-4 M at pH 7.4 after 4 hrs by Griess colorimetric method in presence of N-acetylcysteine; type: physicochemical; conditions: pH 7.4, 4 h, 100 µM; in short: as §3
Rattus norvegicus [13] = test: Gastrointestinal toxicity in albino rat carrageenan-induced paw edema model assessed as severe atrophic gastritis and gland atrophy at 0.28 mmol/kg, po by hematoxylin and eosin staining-based light microscopic analysis; type: organism-based; conditions: in vivo; in short: as §2
[14] = Induction of nitric oxide release in HCl buffer at 10^-4 M at pH 1 after 1 hr by Griess colorimetric method in presence of N-acetylcysteine; type: physicochemical; conditions: pH 1, 1 h, 100 µM
In short: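 Same Griess nitrite procedure at 10^-4 M final drug with N-acetylcysteine at 37 °C, but with 0.1 N HCl (pH 1) in place of the pH 7.4 phosphate buffer. Absorbance at 546 nm against a sodium nitrite calibration curve.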

Rattus norvegicus [15] = test: Gastrointestinal toxicity in albino rat carrageenan-induced paw edema model assessed as appearance of ulcer at 0.28 mmol/kg, po by hematoxylin and eosin staining-based light microscopic analysis; type: organism-based; conditions: in vivo; in short: as §2
[16] = Induction of nitric oxide release in phosphate buffer at 10^-4 M at pH 7.4 after 3 hrs by Griess colorimetric method in presence of N-acetylcysteine; type: physicochemical; conditions: pH 7.4, 3 h, 100 µM; in short: as §3
[17] = Induction of nitric oxide release in phosphate buffer at 10^-4 M at pH 7.4 after 1 hr by Griess colorimetric method in presence of N-acetylcysteine; type: physicochemical; conditions: pH 7.4, 1 h, 100 µM; in short: as §3
Rattus norvegicus [18] = test: Gastrointestinal toxicity in albino rat carrageenan-induced paw edema model assessed as capillary vasodilatation of lamina propria associated with accumulation of edema fluid at 0.28 mmol/kg, po by hematoxylin and eosin staining-based light microscopic analysis; type: organism-based; conditions: in vivo; in short: as §2
[19] = Induction of nitric oxide release in phosphate buffer at 10^-4 M at pH 7.4 after 2 hrs by Griess colorimetric method in presence of N-acetylcysteine; type: physicochemical; conditions: pH 7.4, 2 h, 100 µM; in short: as §3
Rattus norvegicus [20] = test: Gastrointestinal toxicity in albino rat carrageenan-induced paw edema model assessed as apoptotic glandular epithelial cells at 0.28 mmol/kg, po by hematoxylin and eosin staining-based light microscopic analysis; type: organism-based, Epithelial cell; conditions: in vivo; in short: as §2
Rattus norvegicus [21] = test: Gastrointestinal toxicity in albino rat carrageenan-induced paw edema model assessed as destruction of surface epithelium and epithelial lining of gastric pits at 0.28 mmol/kg, po by hematoxylin and eosin staining-based light microscopic analysis; type: organism-based, Stomach; conditions: in vivo; in short: as §2

Row | Activity [9] [mol/mol] | Activity [11] [mol/mol] | Activity [12] [mol/mol] | Activity [14] | Activity [16] [mol/mol] | Activity [17] [mol/mol] | Activity [19] [mol/mol] | SMILES | inhibition in vivo at 280 µmol/kg (Rattus norvegicus [1]) [%] | Activity (Rattus norvegicus [2]) | inhibition in vivo at 280 µmol/kg (Rattus norvegicus [3]) [%] | UI (Rattus norvegicus [5]) | inhibition in vivo at 280 µmol/kg (Rattus norvegicus [6]) [%] | inhibition in vivo at 280 µmol/kg (Rattus norvegicus [7]) [%] | inhibition in vivo at 280 µmol/kg (Rattus norvegicus [8]) [%] | Activity (Rattus norvegicus [10]) | Activity (Rattus norvegicus [13]) | Activity (Rattus norvegicus [18]) | other results
1 | – | – | – | – | – | – | – | C=CCn1c(SCC(=O)Nc2ccc(C(C)=O)cc2)nnc1-c1ccc(OC)c(OC)c1 | 64 | Toxic | 57 | 2.45 | 58 | 70 | 56 | – | – | – | Activity (Rattus norvegicus [4]): Toxic
2 | 0.27 | 0.26 | 0.35 | Not Active | 0.32 | 0.13 | 0.16 | C=CCn1c(SCC(=O)Nc2ccc(/C(C)=N/O)cc2)nnc1-c1ccc(OC)c(OC)c1 | 79 | – | 56 | 0.25 | 70 | 79 | 53 | Non-toxic | Non-toxic | Non-toxic | Activity (Rattus norvegicus [15]): Non-toxic
3 | 0.18 | 0.16 | 0.24 | Not Active | 0.19 | 0.11 | 0.15 | C=CCn1c(SCC(=O)Nc2ccc(/C(C)=N/O)cc2)nnc1-c1cc(OC)c(OC)c(OC)c1 | 64 | – | 53 | 0.75 | 62 | 72 | 49 | – | – | – | –
4 | – | – | – | – | – | – | – | COc1ccc2c(c1)c(CC(=O)O)c(C)n2C(=O)c1ccc(Cl)cc1 [INDOMETHACIN] | 87 | Toxic | 67 | 63.34 | 74 | 83 | 51 | Toxic | Toxic | Toxic | Activity (Rattus norvegicus [20]): Toxic; Activity (Rattus norvegicus [21]): Toxic
